The test concerns T1, NPC1-like intracellular cholesterol transporter 1 (Homo sapiens), Q9UHC9 [I1061T].
T1 sequence (whole entry): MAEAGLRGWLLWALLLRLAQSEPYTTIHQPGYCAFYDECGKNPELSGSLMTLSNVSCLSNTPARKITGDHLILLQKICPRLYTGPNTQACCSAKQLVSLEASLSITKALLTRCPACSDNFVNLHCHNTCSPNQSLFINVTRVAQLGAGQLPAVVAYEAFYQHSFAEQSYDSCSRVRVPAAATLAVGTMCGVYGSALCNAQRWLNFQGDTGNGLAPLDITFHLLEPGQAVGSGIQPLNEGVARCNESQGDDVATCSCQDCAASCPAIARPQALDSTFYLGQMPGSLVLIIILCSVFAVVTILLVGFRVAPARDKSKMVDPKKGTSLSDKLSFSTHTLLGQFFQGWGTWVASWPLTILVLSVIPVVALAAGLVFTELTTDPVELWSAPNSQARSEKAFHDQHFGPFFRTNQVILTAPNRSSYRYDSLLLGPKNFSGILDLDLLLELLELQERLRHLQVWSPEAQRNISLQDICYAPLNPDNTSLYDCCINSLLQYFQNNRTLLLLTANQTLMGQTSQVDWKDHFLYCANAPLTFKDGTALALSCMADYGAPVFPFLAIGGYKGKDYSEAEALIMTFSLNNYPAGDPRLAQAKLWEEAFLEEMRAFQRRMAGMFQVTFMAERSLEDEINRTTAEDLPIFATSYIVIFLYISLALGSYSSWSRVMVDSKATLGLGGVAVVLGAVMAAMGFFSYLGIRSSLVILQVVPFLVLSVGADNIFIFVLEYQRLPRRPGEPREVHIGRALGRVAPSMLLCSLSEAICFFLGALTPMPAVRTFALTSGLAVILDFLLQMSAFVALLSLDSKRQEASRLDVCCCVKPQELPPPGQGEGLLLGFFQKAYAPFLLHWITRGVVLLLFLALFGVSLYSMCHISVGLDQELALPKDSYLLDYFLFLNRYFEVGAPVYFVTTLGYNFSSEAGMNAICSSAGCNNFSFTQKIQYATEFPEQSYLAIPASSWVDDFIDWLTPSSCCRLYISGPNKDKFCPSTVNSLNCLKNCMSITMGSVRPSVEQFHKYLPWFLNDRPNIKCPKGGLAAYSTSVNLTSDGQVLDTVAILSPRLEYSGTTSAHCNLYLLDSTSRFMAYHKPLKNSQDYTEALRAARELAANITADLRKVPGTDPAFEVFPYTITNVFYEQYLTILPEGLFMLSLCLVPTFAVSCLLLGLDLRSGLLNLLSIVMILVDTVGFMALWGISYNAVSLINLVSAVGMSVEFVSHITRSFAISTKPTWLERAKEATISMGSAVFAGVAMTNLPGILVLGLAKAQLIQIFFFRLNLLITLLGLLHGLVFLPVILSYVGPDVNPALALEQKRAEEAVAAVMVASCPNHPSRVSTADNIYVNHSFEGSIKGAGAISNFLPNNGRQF
In words: Binding affinity to FLAG/tGFP-tagged NPC1 I1061T mutant (unknown origin) expressed in HEK293 cells assessed as localization after 24 hrs by fluorescence microscopy. It counts as cell-based. The gist of the method: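 HEK293 cells stably expressing NPC1 I1061T-tGFP were exposed to compound for 24 h, fixed, and nuclei stained with Hoechst 33342. In the images, each cell was scored by tGFP pattern: ER 0, mixed ER+vesicle 0.5, vesicular 1. Scores were averaged to give the vesicular-localization percentage, and EC50 was taken from concentration-response. Data are mean ± standard deviation of three independent experiments.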

As to `C[C@H](CCCC(C)(C)O)[C@H]1CC[C@H]2[C@@H]3CC=C4C[C@@H](O)CC[C@]4(C)[C@H]3CC[C@]12C`, the Activity result is “Dose-dependent effect”.
